A selection: hits, their analogues and other compounds. The true share with any hit is near 1.9%.
Runt-SMMHC FRET: Runt domain-CBFb-SMMHC interaction inhibition; AID 1434; Cerulean-Runt/Venus-CBFb-SMMHC FRET ratio 530/480, 1 h; hit rate 0.74% among 220,000; inhibition, % at 20 µM;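 active = mean inhibition across duplicate retests at 20 µM reaching about 50%, limit read from the data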;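 also: 0% = DMSO wells and 100% = wells with excess untagged CBFb-SMMHC; inhibitors lower the FRET ratio by blocking Runt binding to CBFb-SMMHC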
Hck Nef HTS: blocks Nef-activated human Hck kinase; P08631; inhibition, % at 20 µM; hit rate 0.68% among 220,000; Recombinant Hck-YEEI plus Nef, Z-Lyte FRET kinase assay;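 active = Hck-Nef kinase inhibition above about 50%, limit read from the data; inactive = inhibition below that limit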;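 also: 0% = DMSO with Hck plus Nef and 100% = Hck alone without Nef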
Target sequence (P08631 whole entry, looked up): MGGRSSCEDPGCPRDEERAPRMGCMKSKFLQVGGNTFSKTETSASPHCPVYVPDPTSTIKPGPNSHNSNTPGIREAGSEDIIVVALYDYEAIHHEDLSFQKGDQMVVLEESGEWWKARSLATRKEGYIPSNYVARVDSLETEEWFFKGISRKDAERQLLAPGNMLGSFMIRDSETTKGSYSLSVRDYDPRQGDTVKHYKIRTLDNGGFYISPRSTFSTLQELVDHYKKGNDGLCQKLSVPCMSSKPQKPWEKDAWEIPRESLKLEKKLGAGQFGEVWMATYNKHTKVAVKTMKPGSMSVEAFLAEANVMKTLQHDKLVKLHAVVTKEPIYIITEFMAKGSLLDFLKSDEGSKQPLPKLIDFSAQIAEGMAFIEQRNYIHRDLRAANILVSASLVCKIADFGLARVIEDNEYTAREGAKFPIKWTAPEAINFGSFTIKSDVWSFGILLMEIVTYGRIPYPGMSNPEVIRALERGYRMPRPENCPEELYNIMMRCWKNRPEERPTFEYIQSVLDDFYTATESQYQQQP
Runt-CBFb FRET: Runt domain-CBFb interaction inhibition | hit rate 0.46% among 220,000 | Q01196+Q13951 | Cerulean-Runt/Venus-CBFb FRET ratio 530/480, 1 h | inhibition, % at 20 µM;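 active = inhibition over about 50% at 20 µM in the single-dose screen, limit read from the data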;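 also: 0% = DMSO wells and 100% = excess unlabeled CBFb competitor control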
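Assay system: Cerulean-Runt domain fusion protein, energy donor; Signal: fluorescence energy transfer, 422 nm excitation, 530/480 nm emission; Timing: 1 h compound exposure, room temperature; Control set: unlabeled CBFb; Medium: Tris buffer pH 7.5 with salts and BSA; Compound: single test concentration of 20 µM, 1% DMSO final; Probe or stimulus: Venus-CBFb 100 nM.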
RanGTP-Impb inh: disruptors of Ran-importin-beta complex formation – biochemical, FRET, CFP-Ran, YFP-importin-beta, homogeneous, primary screen | cell-free CFP-Ran/YFP-importin-beta FRET ratio | hit rate 1.1% among 300,000 | inhibition, % (no concentration beside the values) | AID 2216;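 active = more than half of the replicate wells show a fall in the fluorescence ratio signal beyond about 16%, limit read from the data, passing the limit was not always enough; inconclusive = exactly half of the replicate wells pass the set limit; inactive = fewer than half of replicates pass the limit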;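 also: 0% = DMSO wells and 100% = Ran loaded with GDP instead of GTP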
* hit, by the source's call; ? = inconclusive; . = not tested or not shown.

SMILES	Runt-SMMHC FRET	Hck Nef HTS	Runt-CBFb FRET	RanGTP-Impb inh
O=C(O)c1ccccc1SCc1csc(-c2ccccc2)n1	.	.	.	27*
COc1ccccc1CNC(=O)C1(NC(=O)Nc2ccc(C)cc2)CCCCC1	1	13	0	3
Cn1c2ccccc2c(=O)c2ccc(C#Cc3ccccn3)cc21	.	.	.	97*
NS(=O)(=O)c1cccc(NS(=O)(=O)c2ccc3ccccc3c2)c1	.	.	.	-2
Cc1ccc(C(=O)Nc2ncc(C)s2)o1	-1	2	1	4
CCC(=O)NC1=C(Cl)C(=O)C(NC(=O)CC)=C(Cl)C1=O	95*	5	17	.
Cc1cccc(OCC(=O)NCC(=O)N/N=C/c2cc(Br)cc(Br)c2O)c1	.	.	.	10
O=c1c(O)c(-c2cccs2)oc2ccc(Cl)cc12	58*	1	7	18*
O=C(CSc1nc2ccccc2o1)c1cc2ccccc2oc1=O	-11	0	-1	.
CC1CCC(C(C)C)C2=C1C(C#N)(C#N)C(C#N)(C#N)C(c1ccccc1)N2 (stereo unspecified)	-3	18	8	-4
CCC(NC(=O)OCc1ccccc1)C(=O)Oc1ccc2ccc(=O)oc2c1 (stereo unspecified)	.	.	.	21*
COC(=O)Cc1c(C)c2ccc(OC(=O)c3ccccc3)cc2oc1=O	17	56*	9	11
COc1cccc(OC)c1NC(=O)C1CCCN1C(=O)Nc1cccc(Cl)c1 (stereo unspecified)	.	.	.	-2
O=C1NCCN/C1=C\C(=O)c1cccc(Br)c1	-1	17	1	-6
COc1ccc(OCCn2cc(/C=C(\C#N)C(=O)NCc3ccco3)c3ccccc32)cc1	86*	-13	-21	71*
CCOC(=O)N1CCN(C(=O)/C=C/c2ccc(C(C)(C)C)cc2)CC1	.	.	.	28*
COc1cc(Cn2c(N)c(C#N)c3nc4ccccc4nc32)cc(OC)c1	113*	3	72*	38*
N#Cc1cc2c(=O)n3ccccc3nc2n(Cc2ccco2)c1=NC(=O)c1ccco1	.	2	4	56*
Brc1ccc(-c2nc(N/N=C/c3cccnc3)c3ccccc3n2)cc1	-9	-4	-12	-3
CCN(CC)c1ccc(-c2c(C#N)c(N)nc(OC)c2C#N)cc1	99*	11	33	8
Cc1cccn2c(=O)c(/C=C(\C#N)C(=O)NCc3ccccc3)c(N3CCC(C(N)=O)CC3)nc12	89*	6	148*	3
CSCC[C@H](NC(=O)[C@H](Cc1ccccc1)n1c(=O)[nH]c2ccccc2c1=O)C(=O)NCC1CCC(C(=O)O)CC1 (stereo partly specified)	.	.	.	5
Cc1cccn2c(=O)c3cc(C#N)c(=NC(=O)c4ccncc4)n(CCCOC(C)C)c3nc12	38	32	97*	140*
Cc1ccc(C2C(C#N)=C(N)SC(N)=C2C#N)c(C)c1	27	3	10	47*
C=CCOc1ccc(C2C(C#N)=C(N)N(Nc3ccccc3)C3=C2C(=O)CCC3)cc1OC (stereo unspecified)	104*	15	89*	7
SMILES	Runt-SMMHC FRET	Hck Nef HTS	Runt-CBFb FRET	RanGTP-Impb inh
Cc1ccc(S(=O)(=O)N2CC(C)N(C(=O)N3CCOCC3)C2C)cc1 (stereo unspecified)	.	.	.	1
Cc1sc2ncnc(N3CCC(C(=O)N(CC(C)C)c4nc5ccccc5s4)CC3)c2c1C	.	.	.	2
C=C(C)Cc1c(C)c(C#N)c2nc3ccccc3n2c1NCCCN(C)C	26	-22	17	38*
N#Cc1cc2cc3c(cc2nc1SCC(=O)N1CCOCC1)OCO3	.	.	.	1
CCCc1cc(NCc2ccccn2)n2c(nc3ccccc32)c1C#N	32	2	9	-5
CCCc1ncc(CN2CCCCC2C(=O)Nc2ccc(Oc3ccccc3)nc2)cn1 (stereo unspecified)	.	.	.	-1
O=C(Nc1ccc(C(=O)O)cc1)/C(=C\c1ccco1)NC(=O)c1ccco1	.	.	.	3
Cc1ccc(C)c(N2CCN(S(=O)(=O)c3ccc4c(c3)CCC(=O)N4)CC2)c1	0	0	104*	4
Cc1cccc(NC(=O)c2cc3c(=O)n4ccccc4nc3n(CC(C)C)c2=N)c1	9	36	3	2
O=C(Nc1ccc(N2CCOCC2)cc1)Nc1ccc2nc(-c3ccco3)c(-c3ccco3)nc2c1	11	10	12	26*
Cc1cc(/C=N/NC(N)=S)c(O)c(/C=N/NC(N)=S)c1	43	-43	-137	60*
Cc1ccc(C(CNS(=O)(=O)c2ccc([N+](=O)[O-])cc2)N2CCN(C)CC2)cc1 (stereo unspecified)	.	.	.	-2
N#C/C(=C\c1cccs1)C(=O)Nc1ccccn1	-18	16	-4	26*
CC(C)C[C@H](NC(=O)N1CCn2c1nc1ccccc12)C(=O)NCC1CCCO1 (stereo partly specified)	.	.	.	21*
CC1(OC(=O)c2cccs2)C(=O)C=C2C=C(c3ccsc3)OC=C2C1=O (stereo unspecified)	.	.	.	-8
CCOC(=O)c1c(NC(=S)Nc2ccc(Cl)cc2)sc2c1CCN(C)C2	164*	10	98*	.
CCN1/C(=N\N)c2cccc3cccc1c23	-31	-13	-5	-2
COc1ccc(C2NC(c3ccc(OC)cc3OC)C(C)C(=O)C2C)c(OC)c1 (stereo unspecified)	0	-4	-2	116*
Cc1cccn2c(=O)c3cc(C#N)c(=N)n(CCCN4CCOCC4)c3nc12	.	25	.	184*
CCN(CC)c1ccc(/C=C(/C#N)C(=O)NC(C)C)o1	-2	18	-5	-2
CN(C)C=NC(=O)c1cc(C(=O)c2ccccc2Cl)c[nH]1	-8	-5	0	1
COc1cc2nc(N3CCN(C(=O)C4COc5ccccc5O4)CC3)nc(N)c2cc1OC (stereo unspecified)	1	0	-2	-1
NC(=S)Nc1ccc(Cl)cc1Cl	-3	-6	-1	?
CCN1CCN(c2nc3c(C)cccn3c(=O)c2/C=C(\C#N)C(=O)NC)CC1	.	.	.	-58
Cc1ccc(C(=O)NC(=O)CSc2nncn2C)cc1	.	.	.	-6
SMILES	Runt-SMMHC FRET	Hck Nef HTS	Runt-CBFb FRET	RanGTP-Impb inh
CC(C)c1ccccc1NC(=O)CNCCc1ccc(C(F)(F)F)cc1	-6	15	-3	1
O=C(COc1ccc(S(=O)(=O)N2CCCC2)cc1)NCC1CCCO1 (stereo unspecified)	1	12	-1	1
CCC(C)c1ccc(OCc2ccc(C(=O)O)o2)cc1 (stereo unspecified)	.	.	.	7
CCCCn1c(=NC(=O)c2ccco2)c(C(=O)OCC)cc2c(=O)n3cccc(C)c3nc21	82*	34	10	123*
O=S(=O)(NC1CCSc2ccccc21)c1ccc(Cl)nc1 (stereo unspecified)	.	.	.	1
Cc1cc2nc(=O)c(/C=C3\C=Nc4ccccc43)c(N)n2o1	-45	-2	-5	47*
CC(=O)N1CCN(C(=O)COC(=O)CNC(=O)c2ccccc2C)CC1	.	.	.	3
Cc1cc(C)n2c(=S)[nH]nc2n1	59*	-3	11	1
CCOC(=O)c1c(NC(=O)C(F)(OC)C(F)(F)F)sc2c1CCN(C)C2 (stereo unspecified)	62*	9	84*	76*
COc1cc(/C=C2\SC(=O)N(c3ccc(Cl)cc3)C2=O)cc([N+](=O)[O-])c1O	-14	75*	-3	.
OCCN1CCN(Cc2cc(Cl)c3cccnc3c2O)CC1	-6	1	4	40*
O=C(O)CSc1cc(C(=O)c2cc(F)ccc2O)cn2c(=O)c3c(-c4ccccc4)csc3nc12	-28	52*	-10	-10
N#CC(C#N)=C1C=C2C=C(N3CCCCCC3)CCC2CC1 (stereo unspecified)	83*	3	4	45*
CS(=O)(=O)c1ccc2nc(NC(=O)c3ccc(N4C(=O)CCC4=O)cc3)sc2c1	5	-6	-1	-3
Nc1c(C(=O)NCCN2CCOCC2)c2nc3ccccc3nc2n1-c1ccccc1	98*	37	47	81*

Compound activity: PubChem BioAssay, several laboratories
